In the library only some 2.2% were active in any assay of this set; here they are far more common.
FXIIa inh 1536: human FXIIa protease inhibitors, primary screen, biochemical, 1536-well; inhibition, % at 5 µM; Coagulation factor XII (Homo sapiens), P00748; purified FXIIa, Boc-QGR-AMC fluorogenic substrate, 2 h; actives 0.3% (n = 220,000); in the data active = inhibition above about 40%;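 note: 0% = enzyme with no compound and 100% = blank without enzyme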
thrombin 1536: human alpha-thrombin inhibitors, primary screen, counter-screen for coagulation protease inhibitor project, biochemical, 1536-well, fluorogenic AMC substrate; inhibition, % at 5 µM; Prothrombin (Homo sapiens), P00734; Boc-VPR-AMC fluorogenic substrate cleavage; actives 0.26% (n = 220,000);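 active = inhibition at or above 40%; inactive = inhibition below 40%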;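 note: 0% = enzyme with no compound and 100% = wells without enzyme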
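Material: human alpha-thrombin protein; Also added: Boc-VPR-AMC substrate, 15 µM final; Timing: enzyme reaction carried out at room temperature; Signal: fluorescence, ex 355 nm, em 460 nm; Measure: % inhibition of thrombin; Controls: enzyme without compound as high, wells lacking enzyme as low.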
Wee1 stabilizer: Wee1 degradation inhibitors, primary screen, cell-based, HeLa, Wee1K328M-luciferase, luminescence; Wee1-like protein kinase (Homo sapiens), P30291; HeLa Luc-Wee1K328M stability; 100% = proteasome inhibitor MG132 effect; reporter increase, % at 5 µM; actives 1.2% (n = 220,000);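 active = activation above the mean of all tested compounds plus 3 SD, set per screening run, cut at about 8.8% in these data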;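 note: cells exposed to compound for 20 h before luminescence read; 0% = DMSO alone and 100% = MG132 at 30 µM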
FXIa inh: human FXIa protease inhibitors, primary screen, biochemical, 1536-well; purified FXIa, Boc-Glu-Ala-Arg-AMC fluorogenic substrate; inhibition, % at 5 µM; actives 0.14% (n = 220,000); AID 798, 2007;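 active = inhibition of at least 40%; inactive = inhibition below 40%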;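 note: fluorescence of freed AMC excited at 355 nm; 0% = enzyme without compound and 100% = no enzyme blank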
Target sequence (P03951 19-387 limits assumed): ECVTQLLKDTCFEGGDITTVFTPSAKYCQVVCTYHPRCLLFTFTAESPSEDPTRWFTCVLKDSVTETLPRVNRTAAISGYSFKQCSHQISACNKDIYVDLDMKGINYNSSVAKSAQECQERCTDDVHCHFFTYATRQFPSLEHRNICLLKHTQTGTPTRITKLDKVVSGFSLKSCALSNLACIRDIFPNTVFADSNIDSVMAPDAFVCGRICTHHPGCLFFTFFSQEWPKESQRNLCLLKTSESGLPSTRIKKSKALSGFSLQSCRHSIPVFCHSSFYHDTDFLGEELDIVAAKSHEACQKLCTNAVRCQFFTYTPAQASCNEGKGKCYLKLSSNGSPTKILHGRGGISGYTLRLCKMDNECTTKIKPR
Target sequence (P03951 388-625 limits assumed): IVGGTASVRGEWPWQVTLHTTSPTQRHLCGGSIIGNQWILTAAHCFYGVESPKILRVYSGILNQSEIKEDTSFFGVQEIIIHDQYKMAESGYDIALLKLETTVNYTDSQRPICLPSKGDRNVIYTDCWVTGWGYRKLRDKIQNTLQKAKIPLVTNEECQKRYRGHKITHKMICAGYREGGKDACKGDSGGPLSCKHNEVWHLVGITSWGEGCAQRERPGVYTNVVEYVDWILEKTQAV
KLK5 inh: human KLK5 protease inhibitors, primary screen, biochemical, 1536-well; inhibition, % at 5 µM; AID 873, 2007; recombinant hK5, fluorogenic AMC substrate cleavage; actives 0.59% (n = 210,000); Kallikrein-5 (Homo sapiens), Q9Y337;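 active = inhibition of 40% or more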;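 note: 0% = enzyme controls without compound and 100% = no-enzyme blanks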
Starred values were filed as active, the others as inactive; . = no result given.

SMILES | FXIIa inh 1536 | thrombin 1536 | Wee1 stabilizer | FXIa inh | KLK5 inh
O=C(CSc1nc2cccnc2n1Cc1ccccc1)N1CCCC1 | 20 | 19 | -2 | 6 | 46*
CN(C)/C=C/C(=O)c1ccc(Cl)cc1 | 1 | -3 | 11* | -8 | 3
Cc1c(NC(=O)COC(=O)CCC(=O)c2ccc(Cl)cc2)c(=O)n(-c2ccccc2)n1C | 10 | -22 | 9.4* | -6 | -3
Cc1ccccc1N1CCN(Cc2c[nH]c3ccccc23)CC1 | 48* | 1 | 0 | 20 | 4
Cc1ccc(CN2CCNC(=O)C2CC(=O)NCCCn2ncc3ccccc32)o1 (stereo not given) | 9 | 2 | 15* | 3 | .
CCn1c(N)c(C(=O)NCc2cccnc2)sc1=S | 18 | 2 | 1 | 6 | -6
COc1nc(NCCN2CCOCC2)nc(Nc2ccccc2)n1 | 22 | 13 | 0 | 4 | 69*
COc1cc(C2Nc3cccc4cccc(c34)N2)cc(OC)c1O | 9 | 1 | -1 | 1 | 9
O=C1CC(c2ccccc2)=NN1c1nc(-c2ccccc2)cs1 | 7 | -1 | 11* | -2 | 1
COCCCn1c(SCC(=O)NNC(=O)c2cccc(O)c2)nnc1-c1ccncc1 | 7 | -11 | -1 | -5 | -5
C/C(=N\NC(=O)c1ccc([N+](=O)[O-])cc1Cl)c1ccccc1 | 6 | -7 | 0 | -1 | 3
Cc1nnc(SCCn2c(Br)nc3c2c(=O)[nH]c(=O)n3C)s1 | 9 | 3 | 0 | 44* | -8
O=Cc1cn(-c2ccccc2)nc1-c1ccc2c(c1)OCCO2 | 4 | -3 | 9.2* | -2 | -9
CC1=NN(C(C#N)c2ccc([N+](=O)[O-])cc2)C(C)(C)C1 (stereo not given) | 28 | 22 | 1 | 50* | 57*
Fc1ccc(-c2nc(-c3cnccn3)no2)c(Cl)c1 | 2 | -6 | 9.4* | -18 | 5
CCOC(=O)/C(=N\Nc1cc(Cl)ccc1Cl)N1CCOCC1 | 4 | -3 | 1 | -5 | -9
Cc1cc(NC(=O)COC(=O)C2CCN(S(=O)(=O)c3c(Cl)cccc3Cl)CC2)no1 | 43* | -1 | -4 | 19 | 15
CCOC(=O)N1CCN(c2ccccc2OC)CC1 | 8 | 2 | 9.6* | -1 | -4
Cc1c(O)ccc(-c2[nH]ncc2-c2nc3ccccc3s2)c1O | 1 | -8 | -2 | 2 | -19
Cc1sc2ncn(CC(=O)NCCCC(=O)N3CCN(Cc4ccc5c(c4)OCO5)CC3)c(=O)c2c1C | 0 | -9 | 3 | -6 | -3
COc1cc(/C=C2/C(=O)c3cccc([N+](=O)[O-])c3C2=O)c(Br)cc1O | 15 | -1 | 0 | 5 | -11
O=C(COc1ccc(Cl)cc1)Nc1nc(-c2cccs2)cs1 | 4 | -4 | -1 | 4 | -16
CCCN1C=CC(=C/C=C(\C#N)C(=O)OCC)C=C1 | 0 | -18 | 12* | 3 | 3
O=C(CN(Cc1ccc(F)cc1)C(=O)C1CSC(=O)C1)NC1CCCCC1 (stereo not given) | 17 | 4 | -1 | 6 | 6
O=C(CNS(=O)(=O)c1ccccc1)Nc1ccc2c(c1)OCO2 | -8 | -13 | -3 | -4 | -6
CCN1CCN(C(=S)Nc2ccc([N+](=O)[O-])cc2)CC1 | 9 | 0 | -1 | -2 | -4
COc1ccc(CC(=O)OCC(=O)Nc2ccc(Br)cc2)cc1 | . | 0 | 4 | -1 | 2
CCC(CO)NCC(O)COCc1ccc2c(c1)OCO2 (stereo not given) | 6 | -4 | 4 | -2 | -4
Cn1c(=O)oc2cc(S(=O)(=O)N3CCOCC3)ccc21 | 7 | -3 | 0 | -6 | 10
CCOc1c(Cl)cc(CNCc2ccccn2)cc1OC | 4 | -7 | 9.0* | -7 | 4

Source: PubChem
